Compounds with a hit are over-represented: about 2.9% of the library has one in this group of screens.
Runt-CBFb FRET: Runt domain-CBFb interaction inhibition | 220,000 compounds, 0.46% hits | AID 1496 | Q01196+Q13951 | Cerulean-Runt/Venus-CBFb FRET ratio 530/480, 1 h | inhibition, % at 20 µM;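 active = inhibition over about 50% at 20 µM in the single-dose screen, limit read from the data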;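 note: 0% = DMSO wells and 100% = excess unlabeled CBFb competitor control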
Target sequence (Q01196 whole entry, looked up, the tested form may be a part): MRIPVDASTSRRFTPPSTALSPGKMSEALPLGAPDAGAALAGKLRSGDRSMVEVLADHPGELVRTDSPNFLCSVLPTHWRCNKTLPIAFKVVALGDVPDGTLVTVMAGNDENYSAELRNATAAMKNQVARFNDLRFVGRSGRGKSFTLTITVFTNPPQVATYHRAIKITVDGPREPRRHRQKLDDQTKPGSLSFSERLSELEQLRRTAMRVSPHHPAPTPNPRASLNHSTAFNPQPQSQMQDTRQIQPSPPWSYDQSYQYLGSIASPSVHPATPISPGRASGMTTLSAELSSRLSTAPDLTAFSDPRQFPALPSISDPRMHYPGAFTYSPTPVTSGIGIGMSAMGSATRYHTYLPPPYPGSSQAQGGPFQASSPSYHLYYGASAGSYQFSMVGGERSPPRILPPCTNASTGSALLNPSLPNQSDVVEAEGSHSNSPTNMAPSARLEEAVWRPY
Target sequence (Q13951 whole entry, looked up, the tested form may be a part): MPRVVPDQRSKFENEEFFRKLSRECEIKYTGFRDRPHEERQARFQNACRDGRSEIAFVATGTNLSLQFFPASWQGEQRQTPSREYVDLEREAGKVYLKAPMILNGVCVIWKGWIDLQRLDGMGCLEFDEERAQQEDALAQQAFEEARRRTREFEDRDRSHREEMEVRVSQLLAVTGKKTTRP
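Reagent – Venus-CBFb binding partner, 100 nM · Assay system – Cerulean-tagged RUNX1 Runt domain (FRET donor) fusion protein · Input – 100 nM per protein · Incubation – two 1 h room-temperature incubations shielded from light · Measured by – FRET fluorescence · Medium – Tris buffer pH 7.5 with salts and BSA · Benchmarks – unlabeled CBFb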
Hck-Nef inh: human Hck-Nef kinase inhibition | P08631 | 220,000 compounds, 0.68% hits | Recombinant Hck-YEEI plus Nef, Z-Lyte FRET kinase assay | inhibition, % at 20 µM;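 active = Hck-Nef kinase inhibition above about 50%, limit read from the data; inactive = inhibition below that limit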;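 note: 0% = DMSO with Hck plus Nef and 100% = Hck alone without Nef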
M18AAP inhibitor: blocks P. falciparum M18 aspartyl aminopeptidase; AID 1822; inhibition, % at 7.35 µM; recombinant PfM18AAP, H-Glu-NHMec fluorogenic cleavage; 290,000 compounds, 1.2% hits;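 active = inhibition above the campaign mean inhibition over all tested compounds plus 3 SD, cut at about 28% in these data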;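 note: 0% = plate median of test compound wells and 100% = 2 mM ZnCl2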
RanGTP-Imp inh: inhibitors of RanGTP-importin-beta interaction, primary screen, biochemical, FRET, CFP-Ran, YFP-importin-beta, homogeneous | cell-free CFP-Ran/YFP-importin-beta FRET ratio | inhibition, % (test concentration not listed) | 300,000 compounds, 1.1% hits;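 active = more than half of the replicate wells show a fall in the fluorescence ratio signal beyond about 16%, limit read from the data, passing the limit was not always enough; inconclusive = exactly half of the replicate wells pass the set limit; inactive = fewer than half of replicates pass the limit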;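 note: 0% = DMSO wells and 100% = Ran loaded with GDP instead of GTP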
RBBP9 inh: human RBBP9 hydrolase inhibition. recombinant RBBP9, FP-Rh probe fluorescence polarization. inhibition, % at 7.94 µM. AID 1515. O75884. 220,000 compounds, 0.2% hits;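 active = inhibition above the campaign mean of all tested compounds plus 3 SD, cut at about 14% in these data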;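 note: plate controls were DMSO wells with RBBP9 for no effect and wells lacking RBBP9 protein for full effect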
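Assay system: recombinant human RBBP9; Reagent: Serine-hydrolase probe FP-Rh, 375 nM pre-mixing; Doses: 7.94 µM single dose, 0.794% DMSO; Incubation: 30 min then 45 min, 25 °C; Detection: fluorescence polarization (mP), excitation 525 nm, emission 598 nm; Evaluation: percent inhibition from mP, scaled between DMSO and no-protein wells.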
Runt-SMMHC FRET: inhibitors of human RUNX1 Runt domain binding to CBFb-SMMHC; inhibition, % at 20 µM; 220,000 compounds, 0.74% hits; Cerulean-Runt/Venus-CBFb-SMMHC FRET ratio 530/480, 1 h; AID 1434;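 active = mean inhibition across duplicate retests at 20 µM reaching about 50%, limit read from the data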;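 note: 0% = DMSO wells and 100% = wells with excess untagged CBFb-SMMHC; inhibitors lower the FRET ratio by blocking Runt binding to CBFb-SMMHC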
Hck Nef conf: Hck-Nef kinase inhibition, confirmation | Recombinant Hck-YEEI:Nef, Z-Lyte FRET kinase assay | AID 463188 | calls only at 10 µM | shares compounds with Hck-Nef inh | 1,300 compounds, 28% hits;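 active = average inhibition of at least 50%, with Z-scores no higher than 3 in both the phospho-tyrosine peptide and fluorescence counterscreens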
An asterisk follows results filed as active.

`S=c1[nH]nc(-c2n[nH]c3c2CCC3)n1/N=C/C=C/c1ccco1` gave Runt-CBFb FRET 28, Hck-Nef inh 75*, M18AAP inhibitor 23, RanGTP-Imp inh 4, RBBP9 inh 3, Runt-SMMHC FRET 16 and Hck Nef conf inactive.
Screening CC(=O)Nc1nnc(CCS(=O)(=O)c2ccc(C)cc2)s1 returned RanGTP-Imp inh -1.
Cc1ccc2nc3c(cc(C(=O)NCC4CCCO4)c(=N)n3CCCOC(C)C)c(=O)n2c1 (stereo unspecified) was read as Runt-CBFb FRET 11, Hck-Nef inh 182*, M18AAP inhibitor 3, RBBP9 inh -3, Runt-SMMHC FRET 41 and Hck Nef conf inactive.
O=C(NNC(=O)c1ccc(-n2cncn2)c([N+](=O)[O-])c1)c1cccc(Cl)c1 was read as RanGTP-Imp inh -2.
For O=C(Cc1cccs1)NC(Cc1c[nH]c2ccccc12)C(=O)O (stereo unspecified) the results were M18AAP inhibitor -2 and RanGTP-Imp inh 1.
For Cc1cc2cc(CN(Cc3ccc4c(c3)OCO4)C(=O)c3ccco3)c(=O)[nH]c2cc1C the results were Runt-CBFb FRET 7, Hck-Nef inh 6, M18AAP inhibitor 7, RanGTP-Imp inh 4, RBBP9 inh -2 and Runt-SMMHC FRET 3.
Cc1ccc(S(=O)(=O)N/N=C/c2cccn2-c2ccc(Cl)cc2)cc1 was read as Hck-Nef inh 1, M18AAP inhibitor -9, RanGTP-Imp inh -1, RBBP9 inh -10 and Runt-SMMHC FRET -4.
For COc1ccc(-c2oc3ncnc(NCCN4CCOCC4)c3c2-c2ccc(OC)cc2)cc1 the results were Runt-CBFb FRET -3, Hck-Nef inh 66*, M18AAP inhibitor -3, RanGTP-Imp inh inconclusive, RBBP9 inh -7, Runt-SMMHC FRET -2 and Hck Nef conf active.
For Cc1ccc(Oc2ccc(-c3nc(N)nc(N)n3)cc2)cc1C the results were Runt-CBFb FRET -12, Hck-Nef inh 76*, M18AAP inhibitor -8, RanGTP-Imp inh -2, RBBP9 inh -16, Runt-SMMHC FRET -7 and Hck Nef conf inactive.
`COc1ccc(NC(=O)c2cc([N+](=O)[O-])ccc2O)cc1` gave Runt-CBFb FRET -2, Hck-Nef inh 52*, M18AAP inhibitor 1, RanGTP-Imp inh -4, RBBP9 inh -6, Runt-SMMHC FRET 1 and Hck Nef conf inactive.
COc1ccc(CCn2c(=S)[nH]c3cc(C(=O)NCc4ccco4)ccc3c2=O)cc1OC was read as Runt-CBFb FRET 1, Hck-Nef inh 75*, M18AAP inhibitor 20, RanGTP-Imp inh -4, RBBP9 inh -1, Runt-SMMHC FRET -3 and Hck Nef conf active.
For COc1ccc(NC(=O)NNC(=O)COc2ccc3cc(Br)ccc3c2)c(OC)c1 the results were M18AAP inhibitor 0 and RanGTP-Imp inh inconclusive.
COCCCn1c(C(=O)N2CCOCC2)cc2c(=O)n3cccc(C)c3nc21 was read as M18AAP inhibitor 2 and RanGTP-Imp inh -1.
CCN(CC)c1ccc(/C=C2/C(=O)c3ccc(C(=O)O)cc3C2=O)cc1 was read as Runt-CBFb FRET -31, Hck-Nef inh 55*, M18AAP inhibitor 19, RBBP9 inh 2, Runt-SMMHC FRET -92 and Hck Nef conf inactive.
`O=C(/C=C/c1ccco1)Nc1ccccc1C(=O)O` gave Runt-CBFb FRET 30, Hck-Nef inh 55*, M18AAP inhibitor -17, RanGTP-Imp inh -5, RBBP9 inh -8, Runt-SMMHC FRET 15 and Hck Nef conf inactive.
Cc1nn(CCC#N)c(N)c1C1(O)C(=O)Nc2c(Cl)cc(Cl)cc21 (stereo unspecified) was read as Runt-CBFb FRET 1, Hck-Nef inh 4, M18AAP inhibitor 0, RanGTP-Imp inh -1, RBBP9 inh -11 and Runt-SMMHC FRET -1.
Screening COc1ccc(-c2cnnc(N/N=C/c3ccc(O)cc3)n2)cc1 returned Runt-CBFb FRET -5, Hck-Nef inh 71*, M18AAP inhibitor -3, RanGTP-Imp inh 2, RBBP9 inh -6, Runt-SMMHC FRET 3 and Hck Nef conf inactive.
